According to ChEMBL document CHEMBL1154940, “Design, synthesis and biological evaluation of estradiol-chlorambucil hybrids as anticancer agents” (Bioorg Med Chem Lett, 2010):
Active and inactive are the calls of the source. The calls are words filed in the database; no cut-off is given here.

Experiments:
Format in all cases: functional, cell-based
[1] = system: MDA-MB-468; assay: Anticancer activity against human MDA-MB-468 cells assessed as cell survival after 72 hrs by MTT assay
Method in brief: (§1)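 Estrogen receptor-negative human breast cancer lines, tested by MTT cytotoxicity assay with chlorambucil as positive control.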

[2] = system: MCF7; assay: Anticancer activity against human MCF7 cells assessed as cell survival after 72 hrs by MTT assay
Method in brief: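 Estrogen receptor-positive human breast cancer line, tested by MTT cytotoxicity assay with chlorambucil as positive control.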

[3] = system: MDA-MB-436; assay: (§2) Anticancer activity against human MDA-MB-436 cells assessed as cell survival after 72 hrs by MTT assay
Method in brief: (§3)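 Estrogen receptor-negative human breast cancer line, exposed to a range of concentrations for 72 h. MTT read-out is expressed as percent cell survival, with chlorambucil as positive control.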

[4] = system: MDA-MB-231; assay: Anticancer activity against human MDA-MB-231 cells assessed as cell survival after 72 hrs by MTT assay; method in brief: as §1
[5] = as §2; details: MDA-MB-436, 72 h; method in brief: as §3

Structure (SMILES)	Activity [1]	Activity [2]	Activity [3]	Activity [4]	IC50 [5]	IC50 ([4]; MDA-MB-231, 72 h)
C[C@]12CC[C@@H]3c4ccc(O)cc4CC[C@H]3[C@@H]1C[C@@](CO)(CCCCCCCCNC(=O)CCCc1ccc(N(CCCl)CCCl)cc1)[C@@H]2O	Active	Active	Active	Active	–	–
C[C@]12CC[C@@H]3c4ccc(O)cc4CC[C@H]3[C@@H]1C[C@@](CO)(CCCCCCNC(=O)CCCc1ccc(N(CCCl)CCCl)cc1)[C@@H]2O	Active	Active	Active	Active	–	–
O=C(O)CCCc1ccc(N(CCCl)CCCl)cc1 [CHLORAMBUCIL]	Active	Active	–	–	> 160 µM	> 130 µM
COC(=O)[C@@]1(CCCCCCNC(=O)CCCc2ccc(N(CCCl)CCCl)cc2)C[C@H]2[C@@H]3CCc4cc(O)ccc4[C@H]3CC[C@]2(C)[C@H]1O	inactive	inactive	–	Active	–	–
C[C@]12CC[C@@H]3c4ccc(O)cc4CC[C@H]3[C@@H]1C[C@@](CO)(CCCCNC(=O)CCCc1ccc(N(CCCl)CCCl)cc1)[C@@H]2O	Active	Active	–	Active	40 µM	–
